Results published in ChEMBL document CHEMBL1139333, “Search for new pharmacophores for antimalarial activity. Part I: synthesis and antimalarial activity of new 2-methyl-6-ureido-4-quinolinamides” (Bioorg Med Chem, 2009).
In brackets after ≈: the same amount, converted by molar mass.

What was measured:
Klebsiella pneumoniae = assay: Antibacterial activity against Klebsiella pneumoniae after 24 hrs by NCCLS method; type: functional
Procedure, shortened: (§1)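 Bacteria grown on nutrient agar at 37 °C for 24 h, then suspended in normal saline with 0.05% Tween 20 at about […] cells/mL (0.5 McFarland). MIC by NCCLS broth microdilution in Mueller Hinton broth with twofold serial dilutions. Compounds were dissolved in DMSO at 1 mg/mL (stock). Growth, drug and blank controls were included.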

Plasmodium falciparum [1] = assay: Antimalarial effect as schizonticidal activity against chloroquine-sensitive Plasmodium falciparum 3D7 after 40 hrs; conditions: 3D7, 40 h
Pseudomonas aeruginosa = assay: Antibacterial activity against Pseudomonas aeruginosa after 24 hrs by NCCLS method; type: functional; procedure, shortened: as §1
Plasmodium falciparum [2] = assay: Antimalarial activity against chloroquine-sensitive Plasmodium falciparum 3D7 infected erythrocytes after 72 hrs by MSF assay; conditions: 3D7, 72 h
Plasmodium yoelii [3] = assay: Antimalarial activity as parasitaemia after 28 days against chloroquine-resistant Plasmodium yoelii N67 infected Swiss mice (Mus musculus) at 50 mg/kg peroral dose over 7 days; type: functional; conditions: route oral
Plasmodium yoelii [4] = assay: Antimalarial activity as parasitaemia after 28 days against chloroquine-resistant Plasmodium yoelii N67 infected Swiss mice (Mus musculus) at 50 mg/kg peroral dose over 4 days; type: functional; conditions: route oral
Procedure, shortened: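 Swiss mice (25 g, either sex, n=5) infected on day 0 with 1 × 10⁶ P. yoelii N67 chloroquine-resistant parasitized cells. Test compounds were given orally as an aqueous suspension at 50 mg/kg from day 0 to 3; vehicle controls were run alongside. Parasitaemia was counted on tail-vein thin smears on days 4, 7, 14, 21 and 28, or until death.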

Escherichia coli = assay: Antibacterial activity against Escherichia coli after 24 hrs by NCCLS method; type: functional; procedure, shortened: as §1
Enterococcus faecalis = assay: Antibacterial activity against Streptococcus faecalis after 24 hrs by NCCLS method; type: functional; procedure, shortened: as §1
[5] = Selectivity index, ratio of CC50 for african green monkey (Cercopithecus aethiops) Vero cells to IC50 for Plasmodium falciparum 3D7; type: functional
Plasmodium yoelii [6] = assay: Antimalarial activity as reduced parasitaemia after 28 days against chloroquine-resistant Plasmodium yoelii N67 infected Swiss mice (Mus musculus) at 50 mg/kg peroral dose over 7 days; type: functional; design: scale not given: the % may be the effect or the level left; conditions: route oral
Staphylococcus aureus = assay: Antibacterial activity against Staphylococcus aureus after 24 hrs by NCCLS method; type: functional; procedure, shortened: as §1
[7] = system: Plasmodium yoelii nigeriensis; assay: Antimalarial activity at day 28 against Plasmodium yoelii nigeriensis MDR infected Swiss mice (Mus musculus) at 100 mg/kg peroral dose for 7 days; type: functional; conditions: route oral
[8] = system: Plasmodium yoelii nigeriensis; assay: Antimalarial activity day 28 against Plasmodium yoelii nigeriensis MDR infected Swiss mice (Mus musculus) as reduced parasitaemia at 100 mg/kg peroral dose for 7 days; type: functional; design: scale not given: the % may be the effect or the level left; conditions: route oral
[9] = system: Plasmodium yoelii nigeriensis; assay: Antimalarial activity as parasitaemia against Plasmodium yoelii nigeriensis MDR infected Swiss mice (Mus musculus) at 100 mg/kg peroral dose over 4 days; conditions: route oral
[10] = system: Plasmodium yoelii nigeriensis; assay: Antimalarial activity as reduced parasitaemia after 28 days against Plasmodium yoelii nigeriensis MDR infected Swiss mice (Mus musculus) at 100 mg/kg peroral dose over 4 days; type: functional; design: scale not given: the % may be the effect or the level left; conditions: route oral
Procedure, shortened: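 Swiss mice of either sex (25 g) inoculated on day 0 with 1 × 10⁶ P. yoelii nigeriensis MDR parasitized cells. Groups of five mice received an aqueous suspension orally at 100 mg/kg from day 0 to day 3. Five vehicle-only mice served as controls. Parasitemia was read from tail-vein thin blood smears on days 4, 7, 14, 21 and 28, or until death.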

Molecule	MIC (Klebsiella pneumoniae) [µg/mL]	MIC (Plasmodium falciparum [1]) [µg/mL]	MIC (Pseudomonas aeruginosa) [µg/mL]	IC50 (Plasmodium falciparum [2]) [µg/mL]	Activity (Plasmodium yoelii [3]) [%]	Activity (Plasmodium yoelii [4]) [%]	MIC (Escherichia coli) [µg/mL]	MIC (Enterococcus faecalis) [µg/mL]	Selectivity Index [5]	Activity (Plasmodium yoelii [6]) [%]	MIC (Staphylococcus aureus) [µg/mL]	Activity [7] [%]	Activity [8] [%]	Activity [9] [%]	Activity [10] [%]
Cc1cc(NC(=O)CN2CCN(C)CC2)c2cc(NC(=O)Nc3ccc(C)c(Cl)c3)ccc2n1	12.5 (≈ 26 µM)	0.25 (≈ 0.52 µM)	> 50	0.0033 (≈ 0.00686 µM)	5.15	1.67	6.25 (≈ 13 µM)	–	–	–	–	–	–	–	–
Cc1cc(NC(=O)CN2CCN(C)CC2)c2cc(NC(=O)Nc3cc(Cl)cc(Cl)c3)ccc2n1	–	0.25 (≈ 0.499 µM)	–	0.0004 (≈ 0.000798 µM)	15.5	4.78	1.56 (≈ 3.11 µM)	3.12 (≈ 6.23 µM)	4404.8	–	–	–	–	–	–
Cc1cc(NC(=O)CN2CCN(C)CC2)c2cc(NC(=O)Nc3ccc(Cl)c(Cl)c3)ccc2n1	–	0.25 (≈ 0.499 µM)	6.25 (≈ 12.5 µM)	0.0022 (≈ 0.00439 µM)	1.5	2.55	1.56 (≈ 3.11 µM)	1.56 (≈ 3.11 µM)	–	92.9	6.25 (≈ 12.5 µM)	–	–	–	–
Cc1cc(NC(=O)CN2CCN(C)CC2)c2cc(NC(=O)Nc3ccc(Cl)c(C(F)(F)F)c3)ccc2n1	1.56 (≈ 2.92 µM)	0.5 (≈ 0.935 µM)	12.5 (≈ 23.4 µM)	0.0182 (≈ 0.034 µM)	11	2.28	1.56 (≈ 2.92 µM)	3.1 (≈ 5.79 µM)	53.4	–	6.25 (≈ 11.7 µM)	–	–	–	–
GENTAMICIN	25	–	6.25	–	–	–	–	3.12	–	–	6.25	–	–	–	–
CCN1CCN(CC(=O)Nc2cc(C)nc3ccc(NC(=O)Nc4cc(Cl)cc(Cl)c4)cc23)CC1	6.25 (≈ 12.1 µM)	0.5 (≈ 0.97 µM)	–	–	–	–	12.5 (≈ 24.3 µM)	–	–	–	3.12 (≈ 6.05 µM)	–	–	–	–
Cc1cc(NC(=O)c2ccco2)c2cc(NC(=O)Nc3cccc(C#N)c3)ccc2n1	–	0.5 (≈ 1.22 µM)	–	0.0004 (≈ 0.000972 µM)	–	–	–	–	–	–	–	1.84	91.29	0	100
Cc1cc(NC(=O)CN2CCN(C)CC2)c2cc(NC(=O)Nc3cccc(Cl)c3)ccc2n1	–	0.25 (≈ 0.535 µM)	–	0.013 (≈ 0.0278 µM)	–	–	–	–	549.7	–	–	50	–	18.8	–
Cc1cc(NC(=O)CN2CCCCC2)c2cc(NC(=O)Nc3ccc(Cl)c(C(F)(F)F)c3)ccc2n1	–	0.25 (≈ 0.481 µM)	–	0.0358 (≈ 0.0689 µM)	–	–	–	–	76.5	–	–	13.83	–	0.27	–
Cc1cc(NC(=O)c2cccc(Cl)c2)c2cc(NC(=O)Nc3ccc(Cl)cc3)ccc2n1	6.25 (≈ 13.4 µM)	1 (≈ 2.15 µM)	1.56 (≈ 3.35 µM)	0.0144 (≈ 0.0309 µM)	–	–	12.5 (≈ 26.9 µM)	12.5 (≈ 26.9 µM)	–	–	3.12 (≈ 6.7 µM)	–	–	–	–
Cc1cc(NC(=O)CN2CCN(C)CC2)c2cc(NC(=O)Nc3ccc(Br)cc3)ccc2n1	6.25 (≈ 12.2 µM)	1 (≈ 1.96 µM)	1.56 (≈ 3.05 µM)	–	–	–	6.25 (≈ 12.2 µM)	6.25 (≈ 12.2 µM)	–	–	–	–	–	–	–
Cc1cc(NC(=O)c2ccccc2)c2cc(NC(=O)Nc3cc(Cl)cc(Cl)c3)ccc2n1	0.04 (≈ 0.086 µM)	2 (≈ 4.3 µM)	12.5 (≈ 26.9 µM)	–	–	–	0.0025 (≈ 0.00537 µM)	0.01 (≈ 0.0215 µM)	–	–	–	–	–	–	–
CCN1CCN(CC(=O)Nc2cc(C)nc3ccc(NC(=O)Nc4ccc(Cl)c(Cl)c4)cc23)CC1	12.5 (≈ 24.3 µM)	0.5 (≈ 0.97 µM)	–	–	–	–	–	–	–	–	6.25 (≈ 12.1 µM)	–	–	–	–
